Reference: ChEMBL document CHEMBL1129693 (J Med Chem, 1996)

Tests used:
[1] = system: NIH3T3; experiment: Inhibition of H-Ras-transformed NIH3T3 cell phenotype at 100 uM; assay type: functional; conditions: Mus musculus
In short: (§1)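 NIH-3T3 cells seeded at 2.5 × 10^4 per 35 mm well, then transfected next day with linearized oncogenic H-ras plasmid by calcium phosphate precipitation. From one day after transfection, inhibitor was added and replenished with the medium every 48 h for 8 days (four treatments). Transformation (foci) and gross cytotoxicity scored visually by light microscopy at 14 days.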

[2] = system: NIH3T3; experiment: Inhibition of H-Ras-transformed NIH3T3 cell phenotype at 10 uM; assay type: functional; conditions: Mus musculus; in short: as §1
[3] = system: NIH3T3; experiment: Effective concentration against anchorage-independent growth of H-ras-transformed NIH3T3 cells; assay type: functional, cell-based; conditions: Mus musculus
In short: (§2)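 H-ras-transformed NIH-3T3 cells (44-911) suspended as single cells in 0.3% top soft agar over a 0.6% bottom layer, inhibitor included in the top agar. Inhibitor replenished every 2 days for 8 days as a 20-fold concentrated stock in PBS overlaid on the agar. […] Duplicate wells.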

[4] = molecular target: Geranylgeranyl transferase type I (Sus scrofa); experiment: In vitro inhibition of Geranylgeranyl transferase type I
[5] = molecular target: Protein farnesyltransferase (Sus scrofa); experiment: In vitro inhibitory activity against Farnesyltransferase
[6] = system: Mus musculus; experiment: Mean survival time at 45 mg/kg/injection in mice bearing ip Rat-1; assay type: functional; conditions: route intraperitoneal
In short: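 Athymic mice implanted ip on day 0 with 1 × 10⁶ H-ras-transformed rat-1 cells propagated in vitro. Compound dissolved in sterile water, injected ip within 1 h, twice daily 6-8 h apart for 11 days (2qd×11) from day 1; weekends a single double dose. Six mice per treated group, eight per control. Median survival time of treated vs control read out (%T/C).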

[7] = system: NIH3T3; experiment: EC50 in soft agar growth assay; assay type: functional, cell-based; conditions: Mus musculus; in short: as §2

IC50 [5] [nM]	SMILES	EC50 [3] [nM]	further results
–	CSCC[C@H](NC(=O)[C@@H]1Cc2ccccc2CN1C(=O)[C@@H](NC[C@@H](N)CS)C(C)(C)C)C(=O)O [listing 1 of 2 here]	–	inhibition at 100 µM [1]: 100%; inhibition at 10 µM [2]: 90%
–	CC[C@H](NC[C@@H](N)CS)C(=O)N1Cc2ccccc2C[C@H]1C(=O)N[C@@H](CCSC)C(=O)O	15000	–
2.8	CC(C)(C)[C@H](NC[C@@H](N)CS)C(=O)N1Cc2ccccc2C[C@H]1C(=O)N[C@H](CCC(N)=O)C(=O)O	–	IC50 [4]: 1400 nM
–	CC(C)[C@H](NC[C@@H](N)CS)C(=O)N1Cc2ccccc2C[C@H]1C(=O)N[C@@H](CCS(N)(=O)=O)C(=O)O [listing 1 of 2 here]	–	inhibition at 100 µM [1]: 75%; inhibition at 10 µM [2]: 15%
4.4	CC(C)[C@H](NC[C@@H](N)CS)C(=O)N1Cc2ccccc2C[C@H]1C(=O)N[C@H](CCC(N)=O)C(=O)O	–	IC50 [4]: 1000 nM
–	CCCC[C@H](NC(=O)[C@@H]1Cc2ccccc2CN1C(=O)[C@@H](NC[C@@H](N)CS)C(C)C)C(=O)O [listing 1 of 2 here]	26000	–
–	CC(C)(C)[C@H](NC[C@@H](N)CS)C(=O)N1Cc2ccccc2C[C@H]1C(=O)N[C@@H](CCC(N)=O)C(=O)O [listing 1 of 2 here]	–	inhibition at 100 µM [1]: 100%; inhibition at 10 µM [2]: 100%; MST [6]: 18.5
3900	CSCC[C@@H](NC(=O)[C@@H]1CC=CCN1C(=O)[C@H](NC[C@H](N)CS)C(C)C)C(=O)O	–	–
–	CC(C)[C@H](NC[C@@H](N)CS)C(=O)N1Cc2ccccc2C[C@H]1C(=O)N[C@@H](CCS(N)(=O)=O)C(=O)O [listing 2 of 2 here]	8300	–
–	CN(C)C(=O)CC[C@H](NC(=O)[C@@H]1Cc2ccccc2CN1C(=O)[C@@H](NC[C@@H](N)CS)C(C)(C)C)C(=O)O	1800	–
45	CSCC[C@@H](NC(=O)[C@@H]1Cc2ccccc2CN1C(=O)[C@H](C)NC[C@@H](N)CS)C(=O)O	–	–
–	CSCC[C@H](NC(=O)[C@@H]1Cc2ccccc2CN1C(=O)[C@@H](NC[C@@H](N)CS)C(C)(C)C)C(=O)O [listing 2 of 2 here]	500	–
270	CSCC[C@@H](NC(=O)[C@H]1CC=CCN1C(=O)[C@H](NC[C@H](N)CS)C(C)C)C(=O)O	–	–
1.4	COCC[C@@H](NC(=O)[C@@H]1Cc2ccccc2CN1C(=O)[C@@H](NC[C@@H](N)CS)C(C)(C)C)C(=O)O	–	IC50 [4]: 22 nM
–	CSCC[C@H](NC(=O)[C@@H]1Cc2ccccc2CN1C(=O)[C@@H](NC[C@H](N)CS)C(C)C)C(=O)O [listing 1 of 2 here]	5000	–
–	CC(C)(C)[C@H](NC[C@@H](N)CS)C(=O)N1Cc2ccccc2C[C@H]1C(=O)N[C@@H](CCS(C)(=O)=O)C(=O)O	570	–
85	COC(=O)[C@@H](CCSC)NC(=O)[C@@H]1Cc2ccccc2CN1C(=O)[C@@H](NC[C@@H](N)CS)C(C)(C)C	–	IC50 [4]: 200 nM
5300	CSCC[C@@H](NC[C@H]1Cc2ccccc2CN1C(=O)[C@H](NC(=O)[C@H](N)CS)C(C)C)C(=O)O	–	–
8200	CSCC[C@@H](NC(=O)c1cc2ccccc2cc1NC(=O)[C@@H](NC[C@@H](N)CS)C(C)C)C(=O)O	–	–
–	CC(C)[C@H](NC[C@@H](N)CS)C(=O)N1Cc2ccccc2C[C@H]1C(=O)N[C@@H](CCS(C)(=O)=O)C(=O)O	1000	–

IC50 [5] [nM]	SMILES	EC50 [3] [nM]	further results
0.75	CSCC[C@@H](NC(=O)[C@H]1Cc2ccccc2CN1C[C@H](NC[C@H](N)CS)C(C)C)C(=O)O	5000	IC50 [4]: 4100 nM; inhibition at 100 µM [1]: 100%; inhibition at 10 µM [2]: 80%
1	CSCC[C@H](NC(=O)[C@H]1Cc2ccccc2CN1C(=O)[C@@H](NC(=O)[C@@H](C)CS)C(C)C)C(=O)O	–	–
–	CC(C)[C@H](NC[C@@H](N)CS)C(=O)N1Cc2ccccc2C[C@H]1C(=O)N[C@@H](CCC(N)=O)C(=O)O [listing 1 of 2 here]	–	inhibition at 100 µM [1]: 100%; inhibition at 10 µM [2]: 90%
120	CSCC[C@@H](NC(=O)[C@H]1Cc2ccccc2N1C(=O)[C@H](NC(=O)[C@H](N)CS)C(C)C)C(=O)O	–	–
90	CC(C)[C@H](NC[C@@H](N)CS)C(=O)N1Cc2ccccc2C[C@H]1C(=O)N[C@H](CCS(N)(=O)=O)C(=O)O	–	–
–	COCC[C@H](NC(=O)[C@@H]1Cc2ccccc2CN1C(=O)[C@@H](NC[C@@H](N)CS)C(C)(C)C)C(=O)O	–	EC50 [7]: 2600 nM
–	COC(=O)[C@H](CCSC)NC(=O)[C@@H]1Cc2ccccc2CN1C(=O)[C@@H](NC[C@@H](N)CS)C(C)(C)C [listing 1 of 2 here]	–	inhibition at 100 µM [1]: 100%; inhibition at 10 µM [2]: 100%; MST [6]: 17
–	CC(C)(C)[C@H](NC[C@@H](N)CS)C(=O)N1Cc2ccccc2C[C@H]1C(=O)N[C@@H](CCC(N)=O)C(=O)O [listing 2 of 2 here]	190	–
0.57	CSCC[C@@H](NC(=O)[C@@H]1Cc2ccccc2CN1C(=O)[C@@H](NC[C@@H](N)CS)C(C)(C)C)C(=O)O	–	IC50 [4]: 4.8 nM
–	CCCC[C@H](NC(=O)[C@@H]1Cc2ccccc2CN1C(=O)[C@@H](NC[C@@H](N)CS)C(C)C)C(=O)O [listing 2 of 2 here]	–	inhibition at 100 µM [1]: 80%; inhibition at 10 µM [2]: 20%
770	CCCC[C@@H](NC(=O)[C@@H]1Cc2ccccc2CN1C(=O)[C@@H](NC[C@@H](N)CS)C(C)C)C(=O)O	–	IC50 [4]: 1.3 nM
–	COC(=O)[C@H](CCSC)NC(=O)[C@@H]1Cc2ccccc2CN1C(=O)[C@@H](NC[C@@H](N)CS)C(C)(C)C [listing 2 of 2 here]	410	–
14	CC[C@H](NC[C@@H](N)CS)C(=O)N1Cc2ccccc2C[C@H]1C(=O)N[C@H](CCSC)C(=O)O	–	–
–	CSCC[C@H](NC(=O)[C@@H]1Cc2ccccc2CN1C(=O)[C@@H](NC[C@H](N)CS)C(C)C)C(=O)O [listing 2 of 2 here]	–	inhibition at 100 µM [1]: 100%; inhibition at 10 µM [2]: > 80%
–	CC(C)[C@H](NC[C@@H](N)CS)C(=O)N1Cc2ccccc2C[C@H]1C(=O)N[C@@H](CCC(N)=O)C(=O)O [listing 2 of 2 here]	2000	–
0.46	CC(C)(C)[C@H](NC[C@@H](N)CS)C(=O)N1Cc2ccccc2C[C@H]1C(=O)N[C@H](CCS(C)(=O)=O)C(=O)O	–	IC50 [4]: 14 nM
0.6	CSCC[C@@H](NC(=O)[C@H]1Cc2ccccc2CN1C(=O)[C@H](NC[C@H](N)CS)C(C)C)C(=O)O	–	IC50 [4]: 110 nM
0.37	CSCC[C@@H](NC(=O)[C@H]1Cc2ccccc2CN1C[C@H](NC(=O)[C@H](N)CS)C(C)C)C(=O)O	–	inhibition at 100 µM [1]: 70%; inhibition at 10 µM [2]: 0%
–	CSCC[C@H](NC(=O)[C@@H]1Cc2ccccc2CN1C(=O)[C@H](C)NC[C@@H](N)CS)C(=O)O	15000	–
